We go through 10 molecules from ChEMBL document CHEMBL1121378, “Lipophilic and hydrophilic esters of 4-acetyl-2-(2-hydroxyethyl)-5,6-bis(4-chlorophenyl)-2H-pyridazin-3-one as antihypertensive agents” (1980).

Structures are written as SMILES.

In test [1] the test system is Rattus norvegicus. As to the kind of experiment: Antihypertensive activity in spontaneously hypertensive rats was measured as average blood pressure at 30 mg/kg, p.o. after 24 hours of postdose-1. It counts as functional. The following applies: route oral. In short, it runs like this:
(§1)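 SHR model with two successive doses, designated dose 1 and dose 2. Group-average blood pressure in mmHg was recorded before dosing and at 4 h and 24 h after each dose. The route is oral unless marked intra-arterial or subcutaneous. A table footnote marks doses that gave no significant lowering at 4 or 24 h postdose.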

The subject of test [2] is Rattus norvegicus. As to the kind of experiment: Antihypertensive activity in spontaneously hypertensive rats was measured as average blood pressure at 30 mg/kg, po after 24 hours of postdose-2. It counts as functional. In short, it runs like this:
as §1

The subject of test [3] is Rattus norvegicus. As to the kind of experiment: Antihypertensive activity in spontaneously hypertensive rats was measured as average blood pressure at 30 mg/kg, p.o. after 4 hours of postdose-1. The format is functional. The conditions noted are these: route oral. In short, it runs like this:
as §1

Test [4] relates to Rattus norvegicus. As to the kind of experiment: Antihypertensive activity in spontaneously hypertensive rats was measured as average blood pressure at 30 mg/kg, p.o. after 4 hours of postdose-2. It counts as functional. The following applies: route oral. In short, it runs like this: as §1
Test [5] relates to Rattus norvegicus. As to the kind of experiment: Antihypertensive activity in spontaneously hypertensive rats was measured as average blood pressure at 30 mg/kg, po before predose. It counts as functional. In short, it runs like this:
as §1

Test [6] deals with Rattus norvegicus. As to the kind of experiment: Antihypertensive activity in spontaneously hypertensive rats was measured as average blood pressure at 100 mg/kg, p.o. after 24 hours of postdose-1; No significant lowering of blood pressure. Further details: dose 100 mg/kg. The format is functional, organism-based. In a few lines:
as §1

For test [7], the system named is Rattus norvegicus. As to the kind of experiment: Antihypertensive activity in spontaneously hypertensive rats was measured as average blood pressure at 100 mg/kg, po after 4 hours of postdose-1; No significant lowering of blood pressure. It counts as functional, organism-based. Further details: dose 100 mg/kg. In short, it runs like this: as §1
Test [8] deals with Rattus norvegicus. As to the kind of experiment: Antihypertensive activity in spontaneously hypertensive rats was measured as average blood pressure at 13 mg/kg, po after 24 hours of postdose-1. It counts as functional. In a few lines: as §1
In test [9] the test system is Rattus norvegicus. As to the kind of experiment: Antihypertensive activity in spontaneously hypertensive rats was measured as average blood pressure at 13 mg/kg, p.o. after 24 hours of postdose-2. The format is functional. The conditions noted are these: route oral. In a few lines:
as §1

In test [10] the test system is Rattus norvegicus. As to the kind of experiment: Antihypertensive activity in spontaneously hypertensive rats was measured as average blood pressure at 13 mg/kg, p.o. after 4 hours of postdose-2. It counts as functional. The following applies: route oral. In short, it runs like this:
as §1

The test system of test [11] is Rattus norvegicus. As to the kind of experiment: Antihypertensive activity in spontaneously hypertensive rats was measured as average blood pressure at 13 mg/kg, p.o. before predose. It counts as functional. The following applies: route oral. In short, it runs like this:
as §1

In test [12] the test system is Rattus norvegicus. As to the kind of experiment: Antihypertensive activity in spontaneously hypertensive rats was measured as average blood pressure at 13 mg/kg, p.o. after 4 hours of postdose-1. It counts as functional. The conditions noted are these: route oral. In a few lines:
as §1

In test [13] the test system is Rattus norvegicus. As to the kind of experiment: Antihypertensive activity in spontaneously hypertensive rats was measured as average blood pressure at 14 mg/kg, p.o. after 24 hours of postdose-1; No significant lowering of blood pressure. The format is functional, organism-based. Further details: dose 14 mg/kg. In short, it runs like this: as §1
Test [14] deals with Rattus norvegicus. As to the kind of experiment: Antihypertensive activity in spontaneously hypertensive rats was measured as average blood pressure at 14 mg/kg, p.o. after 4 hours of postdose-1; No significant lowering of blood pressure. It counts as functional, organism-based. Further details: dose 14 mg/kg. In short, it runs like this:
as §1

Test [15] deals with Rattus norvegicus. As to the kind of experiment: Antihypertensive activity in spontaneously hypertensive rats was measured as average blood pressure at 100 mg/kg, p.o. after 24 hours of postdose-1. It counts as functional. The following applies: route oral. In a few lines:
as §1

Test [16] concerns Rattus norvegicus. As to the kind of experiment: Antihypertensive activity in spontaneously hypertensive rats was measured as average blood pressure at 100 mg/kg, p.o. after 24 hours of postdose-2. It counts as functional. The following applies: route oral. In short, it runs like this: as §1
Test [17] has as its system Rattus norvegicus. As to the kind of experiment: Antihypertensive activity in spontaneously hypertensive rats was measured as average blood pressure at 100 mg/kg, p.o. after 4 hours of postdose-1. It counts as functional. The conditions noted are these: route oral. In short, it runs like this: as §1
Test [18] relates to Rattus norvegicus. As to the kind of experiment: Antihypertensive activity in spontaneously hypertensive rats was measured as average blood pressure at 100 mg/kg, p.o. after 4 hours of postdose-2. The format is functional. The following applies: route oral. In short, it runs like this: as §1
Test [19] deals with Rattus norvegicus. As to the kind of experiment: Antihypertensive activity in spontaneously hypertensive rats was measured as average blood pressure at 100 mg/kg, p.o. before predose. The format is functional. The following applies: route oral. In short, it runs like this:
as §1

As to `CCCCCCCCCCCCCCCCCC(=O)OCCn1nc(-c2ccc(Cl)cc2)c(-c2ccc(Cl)cc2)c(C(C)=O)c1=O`, the BP in the test with Rattus norvegicus [1] is 162 mmHg; in the test on Rattus norvegicus [2], 137 mmHg; in the test on Rattus norvegicus [3], 168 mmHg; in the test with Rattus norvegicus [4] it was 142 mmHg; in the test on Rattus norvegicus [5], 181 mmHg.
Take `CC(=O)c1c(-c2ccc(Cl)cc2)c(-c2ccc(Cl)cc2)nn(CCOC(=O)C(NC(=O)OCc2ccccc2)C2(/N=C(/N)N[N+](=O)[O-])CCC2)c1=O` (stereo not given): the BP entry in the test on Rattus norvegicus [6] and in the test with Rattus norvegicus [7] was “Not significant” each time.
On to `Br.CC(=O)c1c(-c2ccc(Cl)cc2)c(-c2ccc(Cl)cc2)nn(CCOC(=O)CN)c1=O`, for which the BP with Rattus norvegicus [8] came to 154 mmHg; in the test with Rattus norvegicus [9], 170 mmHg; in the test with Rattus norvegicus [10], 145 mmHg; in the test with Rattus norvegicus [11], 182 mmHg; in the test on Rattus norvegicus [12] it was 177 mmHg.
Take `CC(=O)c1c(-c2ccc(Cl)cc2)c(-c2ccc(Cl)cc2)nn(CCOC(=O)CNC(=O)OCc2ccccc2)c1=O`: the BP entry in the test on Rattus norvegicus [6] and in the test on Rattus norvegicus [7] was “Not significant” each time.
As to `CC(=O)c1c(-c2ccc(Cl)cc2)c(-c2ccc(Cl)cc2)nn(CCOC(=O)C(C)(C)C)c1=O`, the BP in the test with Rattus norvegicus [1] is given as 202 mmHg; in the test on Rattus norvegicus [2], 205 mmHg; in the test on Rattus norvegicus [3], 200 mmHg; with Rattus norvegicus [4], 158 mmHg; with Rattus norvegicus [5], 205 mmHg.
In the case of `CC(=O)c1c(-c2ccc(Cl)cc2)c(-c2ccc(Cl)cc2)nn(CCOC(=O)C(N)C(C)C)c1=O` (stereo not given), the BP result in the test with Rattus norvegicus [13] and in the test with Rattus norvegicus [14] was “Not significant” each time.
Take `CC(=O)c1c(-c2ccc(Cl)cc2)c(-c2ccc(Cl)cc2)nn(CCOC(=O)C(NC(=O)OCc2ccccc2)C(C)C)c1=O` (stereo not given): the BP entry in the test on Rattus norvegicus [6] and with Rattus norvegicus [7] was “Not significant” throughout.
On to `CC(=O)c1c(-c2ccc(Cl)cc2)c(-c2ccc(Cl)cc2)nn(CCO)c1=O`, for which the BP in the test on Rattus norvegicus [15] is reported as 185 mmHg; in the test on Rattus norvegicus [16], 193 mmHg; in the test with Rattus norvegicus [1] it was 192 mmHg; with Rattus norvegicus [2], 206 mmHg; in the test on Rattus norvegicus [3], 200 mmHg; in the test with Rattus norvegicus [4], 164 mmHg. For the same molecule, the BP in the test with Rattus norvegicus [5] was found to be 213 mmHg; with Rattus norvegicus [17], 173 mmHg; in the test on Rattus norvegicus [18] it was 174 mmHg; in the test on Rattus norvegicus [19], 218 mmHg.
Turning to `CC(=O)c1c(-c2ccc(Cl)cc2)c(-c2ccc(Cl)cc2)nn(CCOC(=O)c2ccccc2)c1=O`, the BP in the test with Rattus norvegicus [1] was 139 mmHg; in the test with Rattus norvegicus [2], 130 mmHg; with Rattus norvegicus [3], 116 mmHg; in the test on Rattus norvegicus [4] it was 136 mmHg; in the test with Rattus norvegicus [5], 173 mmHg.
In the case of `CC(=O)c1c(-c2ccc(Cl)cc2)c(-c2ccc(Cl)cc2)nn(CCOC(=O)CCNC(=O)OCc2ccccc2)c1=O`, the BP result with Rattus norvegicus [6] and with Rattus norvegicus [7] was “Not significant” in each case.
